# Calls of active or inactive are those of the source. The calls are words filed in the database; no cut-off is given here.
# Experiments:
# [1] = test system: dsDNA; assay: Stabilization of 5'6FAM/3'Dabcyl-labelled double stranded DNA (unknown origin) assessed as change in melting temperature at 0.75 uM by fluorescence assay; format: nucleic-acid assay
# How it was run: (§1)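 Thermal stabilization of dsDNA or G-quadruplex DNA is measured as ΔTm at 0.75 and 2.5 μM compound.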
# [2] = test system: Quadruplex DNA; assay: Stabilization of 3'-6FAM/5'-Dabcyl-labelled human telomeric 22 G-quadruplex DNA assessed as change in melting temperature at 0.75 uM by fluorescence assay; format: nucleic-acid assay; how it was run: as §1
# [3] = biological target: Histone deacetylase; assay: Inhibition of HDAC in human HeLa nuclear extract using Fluor de Lys as substrate by fluorimetric method; format: protein assay
# [4] = biological target: Histone deacetylase 1 (Homo sapiens, UniProt Q13547); assay: Inhibition of recombinant human C-terminal FLAG-His tagged HDAC1 (1 to 482 residues) expressed in Sf21 insect cells using RHK-K(Ac)-AMC as substrate by fluorescence assay
# [5] = biological target: Histone deacetylase 2 (Homo sapiens, UniProt Q92769); assay: Inhibition of recombinant human C-terminal GST-tagged HDAC2 (1 to 488 residues) expressed in baculovirus infected Sf21 insect cells using RHK-K(Ac)-AMC as substrate measured after 30 mins by fluorescence assay
# [6] = biological target: Histone deacetylase 4 (Homo sapiens, UniProt P56524); assay: Inhibition of recombinant human N-terminal GST-tagged/C-terminal His-tagged HDAC4 (627 to 1084 residues) expressed in baculovirus infected Sf21 insect cells using (Boc-Lys(trifluoroacetyl)-AMC) as substrate by fluorescence assay
# [7] = biological target: T1, Protein deacetylase HDAC6 (Homo sapiens, UniProt Q9UBN7); assay: Inhibition of recombinant human N-terminal GST-tagged HDAC6 (1 to 1215 residues) expressed in baculovirus infected Sf21 insect cells using RHKKAc as substrate by fluorescence assay
# T1 sequence (Q9UBN7 whole entry): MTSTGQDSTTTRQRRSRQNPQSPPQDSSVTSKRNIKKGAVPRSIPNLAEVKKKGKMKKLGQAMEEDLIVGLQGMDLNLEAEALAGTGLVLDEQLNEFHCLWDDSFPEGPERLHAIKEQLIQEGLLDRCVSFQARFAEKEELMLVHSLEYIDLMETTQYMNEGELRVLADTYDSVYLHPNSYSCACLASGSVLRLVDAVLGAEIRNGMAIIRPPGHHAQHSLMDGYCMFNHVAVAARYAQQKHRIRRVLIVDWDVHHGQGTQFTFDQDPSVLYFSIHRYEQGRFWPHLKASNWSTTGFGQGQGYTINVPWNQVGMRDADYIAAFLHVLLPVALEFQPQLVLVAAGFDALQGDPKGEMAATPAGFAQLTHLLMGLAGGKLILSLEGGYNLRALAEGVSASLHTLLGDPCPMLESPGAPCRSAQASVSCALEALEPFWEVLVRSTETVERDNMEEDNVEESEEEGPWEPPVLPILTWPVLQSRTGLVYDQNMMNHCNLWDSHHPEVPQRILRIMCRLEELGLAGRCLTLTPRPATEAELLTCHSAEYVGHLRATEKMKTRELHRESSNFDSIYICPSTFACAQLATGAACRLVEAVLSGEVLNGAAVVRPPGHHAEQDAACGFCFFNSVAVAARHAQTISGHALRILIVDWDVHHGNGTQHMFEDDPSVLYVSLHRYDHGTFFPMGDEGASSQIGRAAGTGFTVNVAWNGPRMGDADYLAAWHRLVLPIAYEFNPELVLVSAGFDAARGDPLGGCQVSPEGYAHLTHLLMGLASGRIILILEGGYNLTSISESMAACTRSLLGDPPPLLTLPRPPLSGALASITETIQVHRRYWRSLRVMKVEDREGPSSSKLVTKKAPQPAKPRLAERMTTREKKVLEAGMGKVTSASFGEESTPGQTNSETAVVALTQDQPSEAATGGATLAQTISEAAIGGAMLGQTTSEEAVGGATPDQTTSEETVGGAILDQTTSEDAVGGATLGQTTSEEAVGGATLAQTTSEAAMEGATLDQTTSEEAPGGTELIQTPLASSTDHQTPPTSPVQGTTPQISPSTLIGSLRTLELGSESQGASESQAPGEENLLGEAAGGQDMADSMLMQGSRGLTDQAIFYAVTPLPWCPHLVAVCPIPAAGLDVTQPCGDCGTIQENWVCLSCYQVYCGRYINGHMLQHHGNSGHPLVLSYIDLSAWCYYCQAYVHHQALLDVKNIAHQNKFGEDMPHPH
# [8] = biological target: T2, Histone deacetylase (Homo sapiens) (UniProt Q13547+O15379+Q9UBN7+Q92769+Q9UQL6+Q8WUI4+Q9BY41+Q96DB2+P56524+Q9UKV0+Q969S8); assay: Inhibition of HDAC in human A549 cells assessed as increase in acetylated H3 level at 5 uM after 24 hrs by Western blot analysis relative to control; format: cell-based
# How it was run: (§2)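 A549 cells are treated 24 h at 5 μM. Global histone H3 and H4 lysine acetylation is detected by Western blotting.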
# [9] = biological target: T2, Histone deacetylase (Homo sapiens); assay: Inhibition of HDAC in human A549 cells assessed as increase in acetylated H4 level at 5 uM after 24 hrs by Western blot analysis relative to control; format: cell-based; how it was run: as §2
# [10] = test system: U-87 MG; assay: Growth inhibition of human U87 cells after 48 hrs by alamar blue assay; format: functional, U-87MG ATCC
# How it was run: (§3)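 Growth inhibition in U87, HCT116 and A549 cells at 0.2, 1 and 5 μM. GI50 is derived from the inhibitory dose–response curve.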
# [11] = test system: HCT-116; assay: Growth inhibition of human HCT116 cells after 48 hrs by alamar blue assay; format: functional; conditions: for GI50: HCT-116, 48 h; how it was run: as §3
# [12] = test system: A549; assay: Growth inhibition of human A549 cells after 48 hrs by alamar blue assay; format: functional; conditions: for GI50: A549, 48 h; how it was run: as §3
# [13] = test system: HCT-116; assay: Inhibition of epithelial-mesenchymal transition in human HCT116 cells assessed as upregulation of CDH1 expression at 5 uM after 48 hrs by SYBR-green dye based RT-PCR analysis relative to control; format: functional
# How it was run: (§4)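 HCT116 and A549 cells are treated 48 h with 5 μM. CDH1 and VIM expression is measured against untreated control. Data are mean ± SEM of four independent experiments.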
# [14] = test system: A549; assay: Inhibition of epithelial-mesenchymal transition in human A549 cells assessed as upregulation of CDH1 expression at 5 uM after 48 hrs by SYBR-green dye based RT-PCR analysis relative to control; format: functional; how it was run: as §4
# [15] = test system: HCT-116; assay: Inhibition of epithelial-mesenchymal transition in human HCT116 cells assessed as down regulation of VIM expression at 5 uM after 48 hrs by SYBR-green dye based RT-PCR analysis relative to control; format: functional; how it was run: as §4
# [16] = test system: A549; assay: Suppression of TGFbeta1-induced cell proliferation in human A549 cells assessed as reduction in cell growth at 5 uM treated for 24 hrs in presence of TGFbeta1 followed by addition of fresh media containing compounds for 24 hrs by alamar blue assay relative to control; format: functional; set-up: scale not given: the % may be the effect or the level left
# How it was run: (§5)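 A549 cells stimulated with TGF-β1 get a 48 h-long 5 μM treatment. Percentage growth is evaluated according to NCI screening procedures, as mean value.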
# [17] = test system: A549; assay: Inhibition of epithelial-mesenchymal transition in human A549 cells assessed as down regulation of VIM expression at 5 uM after 48 hrs by SYBR-green dye based RT-PCR analysis relative to control; format: functional; how it was run: as §4
# [18] = test system: A549; assay: (§6) Inhibition of TGFbeta1-induced epithelial-mesenchymal transition in human A549 cells assessed as upregulation of CDH1 expression at 5 uM treated for 24 hrs in presence of TGFbeta1 followed by addition of fresh media containing compounds for 24 hrs by SYBR-green dye based RT-PCR analysis relative to control; format: functional
# How it was run: (§7)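 A549 cells are stimulated with TGF-β1, alone or combined with 5 μM compound. CDH1 and VIM expression is measured and compared with control and with TGF-β1 alone.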
# [19] = test system: A549; assay: as §6, with “down regulation” for “upregulation”, “VIM” for “CDH1”; format: functional; how it was run: as §7
# [20] = test system: A549; assay: Antimigratory activity against human A549 cells assessed as reduction in cell migration towards wound area at 5 uM measured after 24 hrs by scratch wound-healing assay relative to control; format: functional; set-up: scale not given: the % may be the effect or the level left
# How it was run: (§8)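 Scratch wound healing on A549 cells, with or without TGF-β1 stimulation. Repopulation of the wound area is read at 24 h postscratch.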
# [21] = test system: A549; assay: Antimigratory activity against TGFbeta1-stimulated human A549 cells assessed as reduction in cell migration towards wound area at 5 uM treated for 24 hrs in presence of TGFbeta1 followed by addition of fresh media containing compounds for 24 hrs by scratch wound-healing assay relative to control; format: functional; how it was run: as §8
# [22] = test system: A549; assay: Suppression of TGFbeta1-induced cell proliferation in human A549 cells at 5 uM treated for 24 hrs in presence of TGFbeta1 followed by addition of fresh media containing compounds for 24 hrs by alamar blue assay relative to control; format: functional; how it was run: as §5
# [23] = biological target: DNA polymerase I, thermostable (Thermus aquaticus) (UniProt P19821); assay: Inhibition of Thermus aquaticus Taq-polymerase using pBR322 as substrate up to 40 uM by PCR analysis
# [24] = test system: dsDNA; assay: Stabilization of 5'6FAM/3'Dabcyl-labelled double stranded DNA (unknown origin) assessed as change in melting temperature at 2.5 uM by fluorescence assay; format: nucleic-acid assay; how it was run: as §1
# [25] = test system: Quadruplex DNA; assay: Stabilization of 3'-6FAM/5'-Dabcyl-labelled human telomeric 22 G-quadruplex DNA assessed as change in melting temperature at 2.5 uM by fluorescence assay; format: nucleic-acid assay; how it was run: as §1
# Chain of DNA polymerase I, thermostable (Thermus aquaticus) (P19821 whole entry): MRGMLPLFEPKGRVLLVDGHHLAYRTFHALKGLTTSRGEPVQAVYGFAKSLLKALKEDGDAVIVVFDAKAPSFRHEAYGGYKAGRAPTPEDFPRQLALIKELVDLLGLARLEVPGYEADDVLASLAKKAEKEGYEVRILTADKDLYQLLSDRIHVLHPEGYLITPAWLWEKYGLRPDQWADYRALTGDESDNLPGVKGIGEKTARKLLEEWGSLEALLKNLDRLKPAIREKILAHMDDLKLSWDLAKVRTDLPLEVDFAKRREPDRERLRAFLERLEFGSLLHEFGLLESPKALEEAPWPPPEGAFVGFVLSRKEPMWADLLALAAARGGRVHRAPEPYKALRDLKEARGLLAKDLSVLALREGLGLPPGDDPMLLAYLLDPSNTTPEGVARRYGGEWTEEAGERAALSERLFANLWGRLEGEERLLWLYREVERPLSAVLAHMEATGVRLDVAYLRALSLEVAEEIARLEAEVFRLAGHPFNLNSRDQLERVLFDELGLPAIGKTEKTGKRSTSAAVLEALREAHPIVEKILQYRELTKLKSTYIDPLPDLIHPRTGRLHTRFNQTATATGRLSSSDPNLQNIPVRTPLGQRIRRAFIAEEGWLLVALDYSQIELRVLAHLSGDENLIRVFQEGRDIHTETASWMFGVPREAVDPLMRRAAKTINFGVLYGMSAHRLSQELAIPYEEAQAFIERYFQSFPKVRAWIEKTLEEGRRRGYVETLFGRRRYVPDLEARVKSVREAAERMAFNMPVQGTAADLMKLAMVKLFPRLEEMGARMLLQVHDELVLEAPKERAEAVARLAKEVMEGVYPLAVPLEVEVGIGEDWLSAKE
# Chain of Histone deacetylase 1 (Q13547 whole entry, the tested form may be a part): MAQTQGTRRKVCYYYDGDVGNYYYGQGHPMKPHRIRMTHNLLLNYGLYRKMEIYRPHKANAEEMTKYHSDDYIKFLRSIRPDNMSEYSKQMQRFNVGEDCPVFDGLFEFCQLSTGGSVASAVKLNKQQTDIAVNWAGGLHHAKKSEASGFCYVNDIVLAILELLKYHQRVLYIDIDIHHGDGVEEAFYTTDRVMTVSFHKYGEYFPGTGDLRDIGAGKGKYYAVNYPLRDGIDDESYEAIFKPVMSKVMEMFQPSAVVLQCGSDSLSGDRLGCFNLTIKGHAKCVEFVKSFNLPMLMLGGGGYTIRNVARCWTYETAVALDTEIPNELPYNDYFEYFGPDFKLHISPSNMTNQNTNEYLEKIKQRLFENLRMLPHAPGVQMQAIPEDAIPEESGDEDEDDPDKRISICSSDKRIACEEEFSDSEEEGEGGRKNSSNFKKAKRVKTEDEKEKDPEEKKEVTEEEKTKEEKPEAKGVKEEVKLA
# Chain of Histone deacetylase 2 (Q92769 whole entry, the tested form may be a part): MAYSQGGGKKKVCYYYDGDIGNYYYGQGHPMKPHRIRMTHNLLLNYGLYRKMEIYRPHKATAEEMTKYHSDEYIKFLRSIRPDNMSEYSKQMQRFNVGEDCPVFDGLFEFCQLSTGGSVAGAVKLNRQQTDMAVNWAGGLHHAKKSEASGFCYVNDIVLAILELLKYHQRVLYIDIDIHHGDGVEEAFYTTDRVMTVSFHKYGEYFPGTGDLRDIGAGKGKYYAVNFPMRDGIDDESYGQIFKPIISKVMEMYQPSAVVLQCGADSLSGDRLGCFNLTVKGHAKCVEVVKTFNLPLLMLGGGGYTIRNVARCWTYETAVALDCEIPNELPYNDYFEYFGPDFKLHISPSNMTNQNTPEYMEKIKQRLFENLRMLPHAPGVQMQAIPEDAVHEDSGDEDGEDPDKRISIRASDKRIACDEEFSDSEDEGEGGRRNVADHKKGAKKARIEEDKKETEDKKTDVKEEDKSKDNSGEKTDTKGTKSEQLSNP
# Chain of Histone deacetylase 4 (P56524 whole entry, the tested form may be a part): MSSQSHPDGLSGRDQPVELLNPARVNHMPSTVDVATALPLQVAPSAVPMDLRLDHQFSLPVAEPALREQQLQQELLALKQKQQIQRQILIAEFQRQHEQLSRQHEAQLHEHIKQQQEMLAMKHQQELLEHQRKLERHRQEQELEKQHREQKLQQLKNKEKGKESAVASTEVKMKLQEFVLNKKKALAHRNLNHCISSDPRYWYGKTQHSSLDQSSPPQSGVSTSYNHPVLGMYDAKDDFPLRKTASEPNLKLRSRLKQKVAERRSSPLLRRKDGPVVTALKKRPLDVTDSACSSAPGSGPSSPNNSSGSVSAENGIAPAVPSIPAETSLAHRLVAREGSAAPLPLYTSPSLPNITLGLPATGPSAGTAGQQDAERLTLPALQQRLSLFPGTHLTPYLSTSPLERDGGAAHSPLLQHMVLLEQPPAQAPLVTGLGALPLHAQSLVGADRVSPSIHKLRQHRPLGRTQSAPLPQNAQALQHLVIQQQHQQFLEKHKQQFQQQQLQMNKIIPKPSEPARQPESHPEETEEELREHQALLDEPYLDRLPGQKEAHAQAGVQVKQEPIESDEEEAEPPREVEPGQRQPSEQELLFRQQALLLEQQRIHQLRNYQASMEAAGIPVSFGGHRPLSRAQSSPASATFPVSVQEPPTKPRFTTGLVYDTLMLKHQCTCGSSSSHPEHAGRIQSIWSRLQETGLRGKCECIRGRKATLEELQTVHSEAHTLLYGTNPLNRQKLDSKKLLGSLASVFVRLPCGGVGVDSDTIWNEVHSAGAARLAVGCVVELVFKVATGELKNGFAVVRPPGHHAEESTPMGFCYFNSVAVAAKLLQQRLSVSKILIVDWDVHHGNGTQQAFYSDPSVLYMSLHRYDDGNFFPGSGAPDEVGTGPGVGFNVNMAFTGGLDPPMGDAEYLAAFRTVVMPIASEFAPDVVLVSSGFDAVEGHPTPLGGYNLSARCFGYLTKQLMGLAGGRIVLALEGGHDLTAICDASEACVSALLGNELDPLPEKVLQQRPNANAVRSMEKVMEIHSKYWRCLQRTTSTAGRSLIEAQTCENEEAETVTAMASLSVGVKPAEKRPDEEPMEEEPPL
SMILES,ΔTm [1] [°C],ΔTm [2] [°C],IC50 [3] [µM],GI50 [10] [µM],GI50 [11] [µM],GI50 [12] [µM],ΔTm [24] [°C],ΔTm [25] [°C],other results
Cl.NCCCCNCCCCNCCCN1C(=O)c2ccc3c4c(ccc(c24)C1=O)C(=O)N(CCCCCC(=O)NO)C3=O,7.5,13.3,0.56,> 5,3.08,> 5,–,–,IC50 [4]: 4.12 µM; IC50 [5]: 10.8 µM; IC50 [6]: 117 µM; IC50 [7]: 0.05 µM; fold change (FC) [8]: 2; fold change (FC) [9]: 2; fold change (FC) [13]: 1.32; fold change (FC) [14]: 1.28; fold change (FC) [15]: 0.44; Activity [16]: 85%; fold change (FC) [17]: 0.68; fold change (FC) [18]: 3.66; fold change (FC) [19]: 2.61; Activity [20]: >80%; fold change (FC) [21]: 1.38; fold change (FC) [22]: 1.38; inhibition [23]: Active
Cl.NCCCNCCCNCCCN1C(=O)c2ccc3c4c(ccc(c24)C1=O)C(=O)N(CCCCCC(=O)NO)C3=O,5,9.9,0.37,> 5,2.13,> 5,–,–,inhibition [23]: Active
O=C(CCCCCN1C(=O)c2cccc3cccc(c23)C1=O)NO,0.1,0.1,–,–,–,–,0.1,0.1,growth inhibition (GI) ([10]; U-87MG ATCC): Active; growth inhibition (GI) [11]: Active; growth inhibition (GI) [12]: Active; inhibition [13]: inactive; inhibition [14]: inactive; inhibition [15]: inactive; inhibition [17]: inactive
CN(C)c1ccc(Nc2c3ccc(NC(=O)CCN4CCCC4)cc3nc3cc(NC(=O)CCN4CCCC4)ccc23)cc1,0.5,11,–,–,–,–,5.3,28.3,–
Cl.NCCCNCCNCCCN1C(=O)c2ccc3c4c(ccc(c24)C1=O)C(=O)N(CCCCCC(=O)NO)C3=O,2,4.4,0.55,–,–,–,3.4,7.8,–
Cl.NCCCNCCCCNCCCN1C(=O)c2ccc3c4c(ccc(c24)C1=O)C(=O)N(CCCCCC(=O)NO)C3=O,3.5,4.5,0.52,–,–,–,8.1,10.9,–
COc1ccccc1CNCCCN1C(=O)c2ccc3c4c(ccc(c24)C1=O)C(=O)N(CCCNCCCCNCCCN)C3=O,0.6,1.5,–,4.85,4.39,> 5,–,–,inhibition [13]: inactive; inhibition [14]: inactive; inhibition [15]: inactive; inhibition [17]: inactive
Cl.NCCCNCCCN1C(=O)c2ccc3c4c(ccc(c24)C1=O)C(=O)N(CCCCCC(=O)NO)C3=O,1,2.4,0.41,–,–,–,–,–,–
